Data set [1] in a line: Drug level in serum at 600 mg. The data set is classed as ADME, cell-free.
Data set [2] relates to A549. The data set can be described thus: Immunomodulatory effect in human A549 cells assessed as reduction in IL-1-beta-induced PGE2 formation at 100 ug/ml after 48 hrs by enzyme immunoassay. The data set is classed as functional, cell-based. The essentials: (§1)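 A549 cells seeded at 1.5 x 10^5/well and grown 24 h, then held overnight in serum- and antibiotic-free medium. Cells exposed to IL-1ß (1 ng/ml) with or without rifampin (10 to 100 µg/ml) in fresh medium for 48 h, with DMSO vehicle at most 0.1%. Cleared supernatants stored at –70°C. PGE2 measured by enzyme immunoassay, triplicate wells.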

For data set [3], the system named is A549. Nature of the data set: Immunomodulatory effect in human A549 cells assessed as reduction in IL-1-beta-induced PGE2 formation at 50 ug/ml after 48 hrs by enzyme immunoassay. The format is functional. Also noted: scale not given: the % may be the effect or the level left. In short, it runs like this:
as §1

The test system of data set [4] is A549. The data set can be described thus: Immunomodulatory effect in human A549 cells assessed as reduction in IL-1-beta-induced PGE2 formation at 25 ug/ml after 48 hrs by enzyme immunoassay. Also noted: scale not given: the % may be the effect or the level left. The format is functional. The essentials: as §1
Data set [5] relates to A549. The data set can be described thus: Cytotoxicity against human A549 cells assessed as cell viability by neutral red uptake assay. The format is cell-based. In short, it runs like this: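 A549 cells in 96-well plates, after treatment, given neutral red at 0.05% final in fresh medium for 1 h. Cells washed with cold PBS containing Ca2+ and Mg2+, then dye extracted with Sorenson's citrate buffer-ethanol. Absorbance read at 540 nm. Viability taken as the absorbance ratio of treated to untreated cells.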

The test system of data set [6] is A549. The data set can be described thus: Immunomodulatory effect in human A549 cells assessed as reduction in IL-1-beta-induced [3H]arachidonic acid release measured after 4 hrs of IL1-beta challenge by liquid scintillation counting. The data set is classed as functional, cell-based. The essentials:
(§2)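 A549 cells (2 x 10^6 per 3-cm plate), grown 24 h, labeled 4 h with [3H]AA at 0.5 µCi/ml in serum-free medium, then washed five times. Incubated in serum-free medium with 1 mg/ml BSA plus IL-1ß (1 ng/ml) ± rifampin, or rifampin alone, or medium alone, for 4 h unless another time is stated. Supernatant counted by liquid scintillation. Release given as % of incorporated label. Inhibition = 100 x [(IL-1ß – medium) – (IL-1ß+rif – rif alone)]/(IL-1ß – medium).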

Data set [7] has as its system A549. The data set can be described thus: Immunomodulatory effect in human A549 cells assessed as reduction in spontaneous release of [3H]arachidonic acid by liquid scintillation counting. The format is functional, cell-based. The essentials:
(§3)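 A549 cells prelabeled 4 h with [3H]AA at 0.5 µCi/ml, washed, then kept in serum-free medium with 1 mg/ml BSA, alone or with rifampin, with sampling at set times. Supernatant radioactivity counted by liquid scintillation and given as % of incorporated label. Incorporation estimated by subtracting supernatant counts after labeling from the radioactivity added. Two independent experiments, n = 5 per group.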

For data set [8], the system named is A549. The data set can be described thus: Immunomodulatory effect in human A549 cells assessed as reduction in IL-1-beta-induced [3H]arachidonic acid release at 10 to 100 ug/ml measured after 4 hrs of IL1-beta challenge by liquid scintillation counting. The data set is classed as functional, cell-based. The essentials:
as §2

Data set [9] has as its system A549. The data set can be described thus: Immunomodulatory effect in human A549 cells assessed as reduction in IL-1-beta-induced [3H]arachidonic acid release at 50 ug/ml measured after 2 hrs of IL1-beta challenge by liquid scintillation counting. The format is functional. Set-up: scale not given: the % may be the effect or the level left. The essentials:
as §2

The test system of data set [10] is A549. The data set can be described thus: Immunomodulatory effect in human A549 cells assessed as reduction in IL-1-beta-induced [3H]arachidonic acid release at 50 ug/ml measured after 6 hrs of IL1-beta challenge by liquid scintillation counting. The data set is classed as functional. Set-up: scale not given: the % may be the effect or the level left. The essentials:
as §2

Data set [11] relates to A549. The data set can be described thus: Immunomodulatory effect in human A549 cells assessed as reduction in IL-1-beta-induced [3H]arachidonic acid release at 50 ug/ml measured after 19 hrs of IL1-beta challenge by liquid scintillation counting. The data set is classed as functional. Set-up: scale not given: the % may be the effect or the level left. The essentials:
as §2

In data set [12] the test system is A549. The data set can be described thus: Immunomodulatory effect in human A549 cells assessed as reduction in basal release of [3H]arachidonic acid at 50 ug/ml up to 2 hrs by liquid scintillation counting. The data set is classed as functional. Set-up: scale not given: the % may be the effect or the level left. The essentials: as §3
Data set [13] deals with A549. The data set can be described thus: Immunomodulatory effect in human A549 cells assessed as reduction in basal release of [3H]arachidonic acid at 50 ug/ml up to 19 hrs by liquid scintillation counting. The data set is classed as functional. Also noted: scale not given: the % may be the effect or the level left. The essentials:
as §3

The test system of data set [14] is A549. The data set can be described thus: Immunomodulatory effect in human A549 cells assessed as inhibition of Ca2+ ionophore A23187 stimulated-[3H]arachidonic acid release measured after 45 mins of A23187 challenge by liquid scintillation counting. The data set is classed as functional, cell-based.
Data set [15] has as its system A549. Nature of the data set: Immunomodulatory effect in human A549 cells assessed as inhibition of Ca2+ ionophore A23187 stimulated-[3H]arachidonic acid release measured after 2 hrs of A23187 challenge by liquid scintillation counting. The format is functional.
Data set [16] has as its system A549. The data set can be described thus: Immunomodulatory effect in human A549 cells assessed as inhibition of Ca2+ ionophore A23187 stimulated-[3H]arachidonic acid release measured after 4 hrs of A23187 challenge by liquid scintillation counting. The format is functional.
The subject of data set [17] is A549. The data set can be described thus: Inhibition of IL-1-beta-induced COX2 expression in human A549 cells at 50 ug/ml measured after 24 hrs of IL1-beta challenge by Western blot analysis. The format is functional, cell-based. The essentials:
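A549 cells (2 x 10^6 per 3-cm dish) grown 24 h, then 24 h in serum- and antibiotic-free medium. Treated with IL-1ß (1 ng/ml) ± rifampin (50 µg/ml) for 24 h, then lysed in SDS buffer and denatured at 95°C. Blocked in 5% milk/TBST, then rabbit anti-COX-2 (1:1,000) overnight at 4°C. HRP secondary used and detected by ECL, with β-actin as comparator and densitometry.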
Background: Immunoblotting shows a protein as a band on a membrane.

SMILES strings stand for the structures. Calls of active or inactive are those of the source. No cut-off for these calls is given here.

In the case of `CO[C@H]1/C=C/O[C@@]2(C)Oc3c(C)c(O)c4c(O)c(c(/C=N/N5CCN(C)CC5)c(O)c4c3C2=O)NC(=O)/C(C)=C\C=C\[C@H](C)[C@H](O)[C@@H](C)[C@@H](O)[C@@H](C)[C@H](OC(C)=O)[C@@H]1C` [RIFAMPIN], in data set [1], the Drug uptake was determined as 10 µg/mL. Besides, the Activity entry in the data set on A549 [2] is “Dose-dependent effect”; in the data set on A549 [3], 59%; in the data set with A549 [4], 45%; with A549 [5] it was “Non-toxic”; in the data set with A549 [6], “Dose-dependent effect”; in the data set on A549 [7], “Dose-dependent effect”. Moreover, the Activity was 53% with A549 [9]; 79% in the data set with A549 [10]; 95% with A549 [11]; 47% with A549 [12]; 34% in the data set with A549 [13]. The result in the data set with A549 [8] was Active. The inhibition result in the data set on A549 [14] and in the data set on A549 [17] was “inactive” throughout. For the same molecule, the “inhibition (INH)” value in the data set on A549 [15] was 5.5%; in the data set with A549 [16], 8.3%.

The record behind these values is ChEMBL document CHEMBL1153547, “Rifampin inhibits prostaglandin E2 production and arachidonic acid release in human alveolar epithelial cells” (Antimicrob Agents Chemother, 2007).
